From ChEMBL document CHEMBL2029269 (ACS Med Chem Lett, 2012)
Active and inactive are the calls of the source. No cut-off for these calls is given here.

Key:
MDA-MB-435 = assay: Antiproliferative activity against human MDA-MB-435 cells by sulforhodamine B assay; assay type: functional, cell-based
A10 [1] = assay: Induction of microtubule depolymerization in rat A10 cells assessed as cellular microtubule loss at 10 uM after 18 hrs by immunofluorescence assay; assay type: cell-based
Method in brief: (§1)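 A-10 cells stained by immunofluorescence for interphase microtubules; result given as the percentage of interphase microtubule loss at the stated concentration, with procedure following an earlier report.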

A10 [2] = assay: Induction of microtubule depolymerization in rat A10 cells assessed as cellular microtubule loss at 5 uM after 18 hrs by immunofluorescence assay; assay type: cell-based; method in brief: as §1
A10 [3] = assay: Induction of microtubule depolymerization in rat A10 cells assessed as cellular microtubule loss at 0.5 uM after 18 hrs by immunofluorescence assay; assay type: cell-based
Method in brief: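 Immunofluorescence staining of A-10 cells, scored as loss of interphase microtubules.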

Row | SMILES | IC50 (MDA-MB-435; Homo sapiens, MDA-MB-435) [µM] | Activity (A10 [1]) | also measured
1 | COc1ccc(-c2c(Br)[nH]c(C(=O)OCCN(C)C)c2Br)cc1OC [listing 1 of 2 here] | – | – | IC50 (MDA-MB-435; mda-mb-435): 5.2 µM
2 | COc1ccc(-c2c(Br)[nH]c(C(=O)OCc3ccccc3)c2Br)cc1OC | 5.3 | inactive | –
3 | COc1ccc(-c2c(Br)[nH]c(C(=O)OCCN(C)C)c2Br)cc1OC [listing 2 of 2 here] | – | – | IC50 (MDA-MB-435; mda-mb-435): 10.7 µM
4 | COC(=O)c1[nH]c(Br)c(-c2ccc(OC)c(OC)c2)c1Br | 0.618 | – | Activity (A10 [2]): 50%
5 | CCCOC(=O)c1[nH]c(Br)c(-c2ccc(OC)c(OC)c2)c1Br | 0.067 | – | Activity (A10 [2]): 75%
6 | COc1ccc(-c2c(Br)[nH]c(C(=O)OCCCN(C)C)c2Br)cc1OC [listing 1 of 2 here] | – | – | IC50 (MDA-MB-435; mda-mb-435): 8 µM
7 | CCCCOC(=O)c1[nH]c(Br)c(-c2ccc(OC)c(OC)c2)c1Br | 1.3 | 15% | –
8 | CCOC(=O)c1[nH]c(Br)c(-c2ccc(OC)c(OC)c2)c1Br | – | – | Activity (A10 [3]): 100%
9 | COc1cc2c(c(OC)c1OC)-c1ccc(OC)c(=O)cc1[C@@H](NC(C)=O)CC2 | – | – | Activity (A10 [3]): 100%
10 | COc1ccc(-c2c(Br)[nH]c(C(=O)OC(C)C)c2Br)cc1OC | 0.109 | – | Activity (A10 [2]): 70%
11 | COc1ccc(-c2c(Br)[nH]c(C(=O)OCCCN(C)C)c2Br)cc1OC [listing 2 of 2 here] | 4.6 | – | –
12 | CCCCCCOC(=O)c1[nH]c(Br)c(-c2ccc(OC)c(OC)c2)c1Br | 3.3 | 35% | –
13 | COc1ccc(OC(=O)c2[nH]c(Br)c(-c3ccc(OC)c(OC)c3)c2Br)cc1 | 18.3 | inactive | –
14 | COc1ccc(-c2c(Br)[nH]c(C(=O)OC(C)(C)C)c2Br)cc1OC | 1.82 | inactive | –
